Experimental data published in ChEMBL document CHEMBL5661974, “Pharmacologic characterization of a potent inhibitor of class I phosphatidylinositide 3-kinases” (Cancer Res, 2007).
Active and inactive are the calls of the source. The calls are words filed in the database; no cut-off is given here.

What was measured:
HCT-116 [1] = assay: Antiproliferative activity against human HCT-116 cells harboring PI3KCA mutant assessed as cell growth inhibition incubated for 96 hrs by SRB assay; assay type: functional
Detroit 562 = assay: Antiproliferative activity against human Detroit 562 cells harboring PI3KCA mutant assessed as cell growth inhibition incubated for 96 hrs by SRB assay; assay type: functional
IGROV-1 = assay: Antiproliferative activity against human IGROV-1 cells harboring PI3KCA/PTEN mutant assessed as cell growth inhibition incubated for 96 hrs by SRB assay; assay type: functional
MDA-MB-435 [2] = assay: Antiproliferative activity against human MDA-MB-435 cells harboring AKT assessed as cell growth inhibition incubated for 96 hrs by SRB assay; assay type: functional
U-87 MG [3] = assay: Inhibition of recombinant PI3K in human U-87MG cells assessed as phosphorylation of GSK3beta at Ser9 at 5 times of GI50 concentration within 15 mins treatment by immunoblot analysis; assay type: cell-based
[4] = Inhibition of recombinant human PI3K in cricetulus griseus CHO cells expressing GFP-tagged AKT1 assessed as translocation to the plasma membrane following IGF-1 stimulation by fluorescence assay
How it was run: (§1)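 CHO cells expressing GFP-tagged AKT1, AKT2, AKT3 or PDK1, held in 0.05% serum with 0.1% BSA and stimulated with 100 nmol/L IGF-1. Plasma-membrane translocation was read by automated fluorescence imaging, with IC50 from concentration-response curves; Z' above 0.5.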

[5] = Inhibition of recombinant human PI3K in cricetulus griseus CHO cells expressing GFP-tagged AKT2 assessed as translocation to the plasma membrane following IGF-1 stimulation by fluorescence assay; how it was run: as §1
[6] = Drug metabolism in human microsomes incubated for 30 mins by LC-MS/MS analysis; assay type: ADME, Microsome; settings: read-out: Drug metabolism
How it was run: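 Mouse or human microsomes incubated 30 min with inhibitor at 1 or 10 μmol/L. Metabolite detection by LC-MS/MS on an ion trap, with a 10–90% methanol gradient over 6 min and scan range 50–1,000 amu.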

[7] = Volume of distribution at steady state in BALB/C mouse at 2.5 mg/kg, iv by LC-MS/MS analysis; assay type: ADME, organism-based; settings: in vivo, read-out: Vdss
How it was run: (§2)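 Female BALB/c mice, 6–8 weeks old, given 2.5 mg/kg i.v. in 10% DMSO, 0.5% Tween 20 in saline. Plasma came from serial bleeds; tissues were homogenized in 2 or 3 volumes PBS. Samples were methanol-precipitated with an analogue internal standard, then LC-MS/MS by multiple reaction monitoring against an 8-point external calibration of 2–20,000 nmol/L. Parameters came from WinNonlin noncompartmental analysis, model 201 for plasma and model 200 for tissues.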

[8] = Cmax in BALB/C mouse plasma at 2.5 mg/kg, iv by LC-MS/MS analysis; assay type: ADME, organism-based; how it was run: as §2
[9] = AUClast in BALB/C mouse kidney at 2.5 mg/kg, iv by LC-MS/MS analysis; assay type: ADME, organism-based; how it was run: as §2
[10] = AUClast in BALB/C mouse plasma at 50 mg/kg, ip by LC-MS/MS analysis; assay type: ADME, organism-based; settings: in vivo
How it was run: (§3)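 Female BALB/c mice, 6–8 weeks old, dosed i.p. at 50 mg/kg in 20% […] β-cyclodextrin in saline, 0.1 mL/10 g. Serial blood samples; plasma was methanol-precipitated with an analogue internal standard. LC-MS/MS multiple reaction monitoring, external calibration 2–20,000 nmol/L. Noncompartmental analysis, model 200.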

[11] = Clearance in BALB/C mouse plasma at 2.5 mg/kg, iv by LC-MS/MS analysis; assay type: ADME, organism-based; how it was run: as §2
[12] = Volume of distribution in BALB/C mouse plasma at 50 mg/kg, ip by LC-MS/MS analysis; assay type: ADME, organism-based; settings: in vivo; how it was run: as §3
[13] = Half life in BALB/C mouse liver at 2.5 mg/kg, iv by LC-MS/MS analysis; assay type: ADME, organism-based; how it was run: as §2
U-87 MG [14] = assay: Antitumor activity against PTEN null human U-87MG cells xenografted female Ncr model assessed as T/C at 40 mg/kg, ip administered once a daily for 14 days relative to control; assay type: functional, U-87MG ATCC; settings: time 14 day
HCT-116 [15] = assay: Antitumor activity against PIK3CA mutant human HCT-116 cells xenografted female Ncr model assessed as T/C at 30 mg/kg, ip administered twice a daily for 14 days relative to control; assay type: functional; settings: time 14 day
PC-3 [16] = assay: Antitumor activity against PTEN null human PC-3 cells xenografted male Ncr model assessed as T/C at 30 mg/kg, ip administered once a daily for 14 days relative to control; assay type: functional; settings: time 14 day
PC-3 [17] = assay: Antitumor activity against PTEN null human PC-3 cells xenografted male Ncr model assessed as T/C at 30 mg/kg, ip administered twice a daily for 14 days relative to control; assay type: functional; settings: time 14 day
MDA-MB-435 [18] = assay: Antitumor activity against ERB-B2 overexpressing human MDA-MB-435 cells xenografted female Ncr model assessed as T/C at 30 mg/kg, ip administered once a daily for 14 days relative to control; assay type: functional; settings: time 14 day
MDA-MB-435 [19] = assay: Antitumor activity against ERB-B2 overexpressing human MDA-MB-435 cells xenografted female Ncr model assessed as T/C at 30 mg/kg, ip administered twice a daily for 14 days relative to control; assay type: functional; settings: time 14 day
MDA-MB-468 = assay: Antitumor activity against PTEN null human MDA-MB-468 cells xenografted female Ncr model assessed as T/C at 40 mg/kg, ip administered once a daily for 40 days relative to control; assay type: functional; settings: time 40 day
U-87 MG [20] = settings: Homo sapiens, time 24.0 hrs
U-87 MG [21] = settings: Homo sapiens, time 24.0 hrs; remark: listed apart in the source
OVCAR-3 [22] = settings: Homo sapiens, dose 100.0 mg/kg, route ip, time 750.0 min
OVCAR-3 [23] = settings: Homo sapiens, dose 100.0 mg/kg, route ip, time 750.0 min; remark: listed apart in the source
OVCAR-3 [24] = settings: Homo sapiens, dose 100.0 mg/kg, route ip
U-87 MG [25] = assay: Inhibition of cell invasion in human U-87MG cells at 50 nmol/L by transwell assay relative to control
U-87 MG [26] = assay: Antitumor activity against PTEN null human U-87MG cells xenografted female Ncr model assessed as body weight loss at 40 mg/kg, ip administered daily for 14 days relative to control; settings: time 14 day
U-87 MG [27] = assay: Antitumor activity against PTEN null human U-87MG cells xenografted female Ncr model assessed as body weight loss at 70 mg/kg, ip administered daily for 14 days relative to control; settings: time 14 day
PC-3 [28] = assay: Antitumor activity against PTEN null human PC-3 cells xenografted male Ncr model assessed as body weight loss at 30 mg/kg, ip administered once a daily for 14 days relative to control; settings: time 14 day
HCT-116 [29] = assay: Antitumor activity against PIK3CA mutant human HCT-116 cells xenografted female Ncr model assessed as body weight loss at 30 mg/kg, ip administered once a daily for 14 days relative to control; settings: time 14 day

`Oc1cccc(-c2nc(N3CCOCC3)c3oc4ncccc4c3n2)c1` [PI-103] showed a GI50 (HCT-116 [1]) of 930 nM, a GI50 (Detroit 562) of 360 nM and a GI50 (IGROV-1) of 60 nM. The GI50 (MDA-MB-435 [2]) was 130 nM, the inhibition (U-87 MG [3]) was “Active” and the IC50 [4] was 17 nM. For the same compound, the IC50 [5] was 13 nM, the metabolised at 0.5 h [6] was > 70% and the Vd [7] was 0.052 L. For the same compound, the Cmax [8] was 4.17 µM, the AUC(0-t) [9] was 0.453 µM·h and the AUClast [10] was 20.459 µM·h. The clearance [11] was 3.17 mL/min, the Vd [12] was 0.71 L and the half-life [13] was 4.2 h. The T/C (U-87 MG [14]) was 89.1%, the T/C (HCT-116 [15]) was 28% and the T/C (PC-3 [16]) was 80.8%. It also gave a T/C (PC-3 [17]) of 43.3%, a T/C (MDA-MB-435 [18]) of 85% and a T/C (MDA-MB-435 [19]) of 69.8%. For the same compound, the T/C (MDA-MB-468) was 52.8%, the inhibition (U-87 MG [20]) was “Active” and the inhibition (U-87 MG [21]) was “Active”. For the same compound, the inhibition (OVCAR-3 [22]) was “Active”, the inhibition (OVCAR-3 [23]) was “Active” and the inhibition (OVCAR-3 [24]) was “Active”. For the same compound, the inhibition at 0.05 µM (U-87 MG [25]) was 44%, the Body weight loss (U-87 MG [26]) was <15% and the Body weight loss (U-87 MG [27]) was <15%. The Body weight loss (PC-3 [28]) was <15% and the Body weight loss (HCT-116 [29]) was <15%.
